We go through 1 molecule from ChEMBL document CHEMBL4673249, “Anticancer Effects of Honokiol via Mitochondrial Dysfunction Are Strongly Enhanced by the Mitochondria-Targeting Carrier Berberine” (J Med Chem, 2020).

In general, IC50 refers to the concentration that gives 50% inhibition.

Calls of active or inactive are those of the source. The calls are words filed in the database; no cut-off is given here.

Series [1] concerns HepG2. Description: Induction of mitochondrial dysfunction in human HepG2 cells assessed as decrease in mitochondrial membrane […] at 1 to 4 uM after 24 hrs by JC-1 staining based flow cytometric analysis. The series is classed as functional, cell-based. The settings on record: dose 1-4 µM. An outline of the steps:
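HepG2 cells in 6-well plates treated for 24 h at 37 °C, then trypsinized. Stained with JC-1 at a final 2.5 μg/mL for 30 min, washed three times, resuspended in PBS and read by flow cytometry.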
In general terms: Flow cytometry measures light scatter and fluorescence of single cells or particles in a stream.

The subject of series [2] is HepG2. Description: Induction of apoptosis in human HepG2 cells assessed as increase in cleaved-caspase 8 protein expression at 1 to 4 uM after 24 hrs by Western blot analysis. The series is classed as functional, cell-based. The conditions noted are these: dose 1-4 µM. An outline of the steps: (§1)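 HepG2 cells lysed in RIPA on ice for 20 min; protein measured by BCA. Lysates run on 10% SDS-PAGE and transferred to PVDF. Membranes blocked in 5% nonfat milk/TBST for 2 h, incubated with primary antibodies overnight at 4 °C, then HRP secondary antibody; bands detected by ECL.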
A general note: In western blotting, separated proteins are transferred to a membrane and probed.

The test system of series [3] is HepG2. Description: Induction of apoptosis in human HepG2 cells assessed as increase in cleaved-PARP protein expression at 1 to 4 uM after 24 hrs by Western blot analysis. The class given is functional, cell-based. The conditions noted are these: dose 1-4 µM. The essentials: as §1
The subject of series [4] is HepG2. Description: Induction of mitochondrial morphological changes in human HepG2 cells assessed as dilation of mitochondria by measuring vacuoles at 3 uM measured up to 30 hrs […] by TEM analysis. The series is classed as functional, cell-based. The settings on record: time hrs <=30. An outline of the steps: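 HepG2 cells given 3 μM for 15 h or 30 h, then fixed in 2.5% glutaraldehyde at 4 °C overnight. Dehydrated through graded alcohols, embedded in resin and examined by transmission electron microscopy.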

Series [5] has as its system HepG2. Description: Induction of apoptosis in human HepG2 cells assessed as viable cells at 2 uM after 24 hrs by annexin V/propidium iodide staining based flow cytometric analysis (reference value: 95.3%). The conditions noted are these: read-out: Activity. The class given is functional.
A short description of series [6]: Ratio of HN drug uptake to test compound drug uptake in human HepG2 cells at 5 uM after 12 hrs by HPLC analysis. The series is classed as ADME, cell-based. The settings on record: hepg2, 12 h. The essentials: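 HepG2 cells treated with 5 μM compound or honokiol for 12 h. Mitochondria isolated with a kit by centrifugation at 600g then 11000g, 4 °C, 10 min each. Whole-cell and mitochondrial drug measured by HPLC on a C18 column, methanol-0.1% acetic acid (80:20), at 265 nm (derivative) and 210 nm (honokiol). Run thrice.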

Another series has as its system A549. Description: Antiproliferative activity against human A549 cells assessed as reduction in cell viability after 48 hrs by MTT assay. The class given is functional, cell-based. The settings on record: A549, 48 h. An outline of the steps:
(§2)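 Cell lines grown at 37 °C in 5% CO2: A2780, A549, HL7702 and PC3 in RPMI 1640; HT29 in McCoy's 5A; HepG2 and PANC-1 in DMEM; all media with 10% FBS and penicillin/streptomycin. Cells seeded and left overnight, then exposed to compound for 48 h. MTT (5 mg/mL solution) added for 4 h at 37 °C, formazan dissolved in DMSO, absorbance read at 570 nm. IC50 taken from viability; run in triplicate.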
(In general: Tetrazolium dyes change colour on reduction, which living cells bring about.)

Series [7] relates to HepG2. Description: Induction of cell death in human HepG2 cells at 3 uM after 12 hrs by MTT assay. The series is classed as functional, cell-based.
Series [8] deals with HepG2. Description: Induction of cell death in human HepG2 cells at 3 uM after 24 hrs in presence of CQ by MTT assay. The series is classed as functional, cell-based. The essentials:
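HepG2 cells given 3 μM for 24 h together with CQ (10 μM) or 3-MA (1 mM). Viability measured by MTT with absorbance read at 570 nm.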

The subject of series [9] is HepG2. Description: Induction of ROS generation in human HepG2 cells at 2 uM measured up to 24 hrs by DCFH-DA staining based flow cytometric analysis. The class given is functional, cell-based. The settings on record: time hrs <=24. An outline of the steps:
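HepG2 cells treated for the stated time, then loaded with 10 μM DCFH-DA in FBS-free medium for 30 min in the dark. Washed twice with PBS, trypsinized, pelleted at 1200 rpm for 5 min, resuspended in PBS and read by flow cytometry. Kit Rosup reagent served as positive agent.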

The test system of series [10] is HepG2. Description: Induction of mitochondrial dysfunction in human HepG2 cells assessed as increase in MPTP opening at 1 to 4 uM after 24 hrs by JC-1 staining based flow cytometric analysis. The conditions noted are these: dose 1-4 µM. The series is classed as functional, cell-based.
The subject of series [11] is HepG2. Description: Induction of apoptosis in human HepG2 cells assessed as early apoptotic cells at 1 uM after 24 hrs by annexin V/propidium iodide staining based flow cytometric analysis (reference value: 1.29%). The class given is functional.
The subject of series [12] is HepG2. Description: Antitumour activity against human HepG2 cells xenografted in AB zebrafish assessed as inhibition of cell growth at 0.8 to 2.4 uM after 48 hrs by cell tracker CM-Dil based laser confocal microscopic method. The class given is functional. The conditions noted are these: dose 0.8-2.4 µM. An outline of the steps: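 Wild-type AB zebrafish embryos raised at 28 °C in embryo medium (5.0 mM NaCl, 0.17 mM KCl, 0.4 mM CaCl2, 0.16 mM MgSO4). HepG2 cells labelled with CM-DiI, microinjected into 2-day-old larvae. At 4 h post-injection, larvae with the same injection spot were grouped (about 15–20 per group, three wells each). Exposed to 0.8, 1.6 or 2.4 μM in the water for 48 h; doxorubicin 1.0 μM as reference. Tumour fluorescence intensity measured by confocal microscopy.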

The subject of series [13] is HepG2. Description: Induction of autophagy in human HepG2 cells assessed as effect on P62 protein expression at 3 uM after 24 hrs by Western blot analysis. The series is classed as functional, cell-based. The essentials: as §1
For series [14], the system named is HepG2. Description: Induction of apoptosis in human HepG2 cells assessed as necrotic cells at 4 uM after 24 hrs by annexin V/propidium iodide staining based flow cytometric analysis (reference value: 0.11%). The series is classed as functional.
Another series has as its system PC-3. Description: Antiproliferative activity against human PC-3 cells assessed as reduction in cell viability after 48 hrs by MTT assay. The class given is functional, cell-based. The conditions noted are these: PC-3, 48 h. The essentials:
as §2

For series [15], the system named is HepG2. Description: Potency index, ratio of HN IC50 to test compound IC50 for antiproliferative activity against human HepG2 cells. The class given is functional. The essentials: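 MTT assay after 48 h drug exposure. Cells seeded overnight, MTT (5 mg/mL stock) added for 4 h at 37 °C, formazan dissolved in DMSO, absorbance read at 570 nm. IC50 taken from viability, repeated in triplicate, and the IC50 ratio calculated.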

The test system of series [16] is HepG2. Description: Induction of apoptosis in human HepG2 cells assessed as late apoptotic cells at 4 uM after 24 hrs by annexin V/propidium iodide staining based flow cytometric analysis (reference value: 3.22%). The class given is functional.
Series [17] relates to L02. Description: Induction of morphological changes in human L02 cells assessed as accumulation of cytoplasmic vacuoles at 4 uM after 24 hrs by optical microscopic method. The settings on record: l02, 24 h. The class given is cell-based. The essentials: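 Cells grown at 37 °C, 5% CO2 in media with 10% FBS and penicillin/streptomycin, then treated with compound. Cytoplasmic vacuoles judged by optical microscopy. Time course at 4 μM, or 10 h exposure across increasing concentrations.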

For series [18], the system named is HepG2. Description: Induction of apoptosis in human HepG2 cells assessed as early apoptotic cells at 4 uM after 24 hrs by annexin V/propidium iodide staining based flow cytometric analysis (reference value: 1.29%). The class given is functional.
The test system of series [19] is L02. Description: Antiproliferative activity against human L02 cells assessed as reduction in cell viability after 48 hrs by MTT assay. The conditions noted are these: L02, 48 h. The series is classed as cell-based. The essentials: as §2
The test system of series [20] is HepG2. Description: Induction of apoptosis in human HepG2 cells assessed as viable cells at 4 uM after 24 hrs in presence of z-VAD-fmk by annexin V/propidium iodide staining based flow cytometric analysis (reference value: 92.8%). The series is classed as functional. The conditions noted are these: read-out: Activity.

For the molecule `C=CCc1ccc(O)c(-c2ccc(OCCCCCc3c4[n+](cc5c(OC)c(OC)ccc35)CCc3cc5c(cc3-4)OCO5)c(CC=C)c2)c1.[I-]`, the outcome in the series on HepG2 [1], with HepG2 [2], in the series on HepG2 [3], in the series on HepG2 [4], with HepG2 [7] and in the series on HepG2 [8] was Active. Further, the outcome with HepG2 [9] and in the series on HepG2 [10] was Active. In addition, the viability at 2 µM with HepG2 [5] came out at 93.3%. For the same molecule, in [6], the Ratio was determined as 2.5. Moreover, the IC50 came out at 3000 nM in the series with A549, 2250 nM in the series on PC-3 and 4610 nM with L02 [19]. Also, the Activity is on record as 3.27% in the series with HepG2 [11]; 0.41% in the series on HepG2 [14]; 17.6% in the series on HepG2 [16]; “Active” in the series with L02 [17]; 7.91% with HepG2 [18]. In the series on HepG2 [12], the “growth inhibition (GI)” value was “Active”. The result in the series with HepG2 [13] was inactive. In addition, the “Ratio IC50” value in the series on HepG2 [15] is on record as 14.6. Moreover, the viability at 4 µM with HepG2 [20] came to 73%.
